Counter-ions that a name gives are not always drawn.
Tests used:
[1] = test system: HT29 cells (TNF-α-induced necroptosis); assay: Necroptosis induction and inhibition assay in HT29; assay type: cell-based, human; conditions: for EC50: Homo sapiens, HT-29, read-out: EC50^HT29 against TNF-α-induced necroptosis, zVAD (20 μM), human TNF-α (40 ng/mL), Smac mimetic SM-164 (100 nM), CCK-8
[2] = test system: L929 cells (TNF-α-induced necroptosis); assay: Necroptosis induction and inhibition assay in L929; assay type: cell-based, mouse; conditions: for EC50: Mus musculus, L929, read-out: EC50^L929 against TNF-α-induced necroptosis, mouse TNF-α (20 ng/mL) and zVAD (10 μM), CCK-8
[3] = test system: caspase 3 activity in L929 cell lysates; assay: Caspase 3 activity in L929 cell lysates; assay type: cell-based, mouse
Outline: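 L929 cells were cultured 12 h in 12-well plates, then exposed to test compound or DMSO for 0, 1, 2, 3 or 4 h. Protein was measured by BCA. Lysate was incubated with Ac-DEVD-pNA overnight at 37 °C and read at A405 minus blank. Three experiments, each in triplicate.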

[4] = target: RIPK3-RIPK1 interaction (Mus musculus, UniProt Q9QZL0); assay: RIPK1 immunoprecipitation; assay type: cell-based; conditions: L929, 10 µM, 5 hours
RIPK3-RIPK1 interaction, sequence (Q9QZL0 whole entry): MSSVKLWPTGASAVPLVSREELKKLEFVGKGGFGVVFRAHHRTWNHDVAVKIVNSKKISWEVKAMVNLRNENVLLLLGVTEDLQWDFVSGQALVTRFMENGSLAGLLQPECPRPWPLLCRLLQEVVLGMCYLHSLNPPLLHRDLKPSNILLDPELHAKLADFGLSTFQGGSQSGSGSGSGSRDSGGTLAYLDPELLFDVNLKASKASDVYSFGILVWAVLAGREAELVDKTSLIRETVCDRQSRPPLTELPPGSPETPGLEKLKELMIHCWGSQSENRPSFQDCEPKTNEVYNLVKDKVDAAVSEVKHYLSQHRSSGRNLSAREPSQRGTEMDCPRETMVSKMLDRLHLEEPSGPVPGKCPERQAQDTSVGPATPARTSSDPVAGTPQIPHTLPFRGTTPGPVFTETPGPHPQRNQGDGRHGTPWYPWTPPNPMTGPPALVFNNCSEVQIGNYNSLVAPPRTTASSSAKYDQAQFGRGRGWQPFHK
Outline: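 Lysates were cleared at 17,000 g for 15 min at 4 °C, and an input sample was kept. Lysate was incubated with anti-RIPK1 antibody on protein A/G magnetic beads for 2 h at 4 °C. Co-precipitated RIPK3 was detected by Western blot. Normalized quantification came from three independent experiments.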

[5] = test system: RIPK3 and MLKL phosphorylation in L929 cells; assay: Western blot of RIPK3 and MLKL phosphorylation, L929; assay type: cell-based, mouse; conditions: L929, inhibitors at 3 and 10 µM, necroptosis induced for 3 hours
Outline: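 L929 cells were grown in 6-well plates to about 80% confluency and given test compound or DMSO with zVAD (10 μM) for 1-2 h. Mouse TNF-α (20 ng/mL) was then added for 3 h. Cells were washed three times in cold PBS and lysed in 10 mM Tris-HCl pH 8.0, 1% SDS, 1 mM orthovanadate with protease and phosphatase inhibitors. Lysates were boiled for 10 min and stored at -80 °C. Phospho-RIPK3 and phospho-MLKL were immunoblotted after 10% SDS-PAGE and PVDF transfer.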

[6] = test system: RIPK3 and MLKL phosphorylation in HT29 cells; assay: Western blot of RIPK3 and MLKL phosphorylation, HT29; assay type: cell-based, human; conditions: HT29, inhibitors at 3 and 10 µM, necroptosis induced for 3 hours
Outline: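 HT29 cells were grown in 12-well plates to about 80% confluency and given test compound or DMSO with zVAD (20 μM) for 1-2 h. Necroptosis was then induced with human TNF-α (40 ng/mL) plus SM-164 (100 nM) for 3 h. Cells were washed three times in cold PBS and lysed for 10 min at room temperature in RIPA buffer with protease and phosphatase inhibitors and SDS loading buffer. Phospho-RIPK3 and phospho-MLKL were immunoblotted after 10% SDS-PAGE and PVDF transfer.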

[7] = test system: caspase 3 and caspase 8 cleavage in L929 cells; assay: Western blot of caspase 3 and caspase 8 cleavage in L929 cells; assay type: cell-based, mouse; conditions: L929, 3 hours
Outline: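 L929 cells in 12-well plates at about 80% confluency were exposed for 3 h to test compound, DMSO or medium, each with 10 µM zVAD. Cells were lysed at room temperature in a Triton X-100/Tris-based 1× SDS sample buffer and boiled 10 min. Proteins were run on 15% SDS-PAGE and blotted to PVDF. Membranes were blocked in 5% milk and probed for caspase 3 and caspase 8 cleavage overnight at 4 °C. Three independent experiments.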

[8] = test system: L929^RIPK3-/- cells; assay: Cell viability assay with or without zVAD, L929 RIPK3 knockout; assay type: cell-based, mouse
Outline: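 L929 cells were grown in MEM with 10% FBS. RIPK3 was knocked out by CRISPR/Cas9 (sgRNA against mouse RIPK3), and knockout was confirmed by sequencing and immunoblot. Knockout lines with or without re-expressed RIPK3 K51A or K51A/R69H were seeded at 10,000–20,000 cells/well and left to attach for 24 h. Cells were exposed to test compound alone or with zVAD for 18–20 h. Viability was read by CCK-8 (1–2 h, 37 °C, A450). Three experiments in triplicate; CC50 by nonlinear regression.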

[9] = target: BRK kinase domain (Homo sapiens, UniProt Q13882, C433T); assay: ADP-Glo kinase assay, BRK; assay type: biochemical
BRK kinase domain, sequence (Q13882 185-446 C433T): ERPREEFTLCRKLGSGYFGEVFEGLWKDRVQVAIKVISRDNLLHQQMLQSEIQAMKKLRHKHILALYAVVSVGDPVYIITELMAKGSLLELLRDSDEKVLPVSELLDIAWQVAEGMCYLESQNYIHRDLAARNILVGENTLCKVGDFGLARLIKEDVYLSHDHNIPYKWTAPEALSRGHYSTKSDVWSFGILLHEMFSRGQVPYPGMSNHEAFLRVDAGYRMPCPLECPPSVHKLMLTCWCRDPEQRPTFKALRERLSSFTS
Outline: (§1)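 Human kinase domains were expressed in Sf-9 cells from baculovirus and purified by Ni-NTA then size exclusion: BRK 185-446 (C433T, C-terminal 6×His) and RIPK2 1-310 (C-terminal 10×His). Each was preincubated with test compound or DMSO in 40 mM Tris pH 7.5, 20 mM MgCl2, 0.1 mg/mL BSA. ATP was added to 20 µM final for 1 h at room temperature, and ADP was read by ADP-Glo luminescence.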

[10] = target: panel of 379 human kinases (Homo sapiens, UniProt O43353); assay: Selectivity profiling, Eurofins KinaseProfiler; assay type: biochemical; conditions: read-out: inhibition rate against RIPK2
panel of 379 human kinases (Homo sapiens, UniProt O43353), sequence (O43353 whole entry): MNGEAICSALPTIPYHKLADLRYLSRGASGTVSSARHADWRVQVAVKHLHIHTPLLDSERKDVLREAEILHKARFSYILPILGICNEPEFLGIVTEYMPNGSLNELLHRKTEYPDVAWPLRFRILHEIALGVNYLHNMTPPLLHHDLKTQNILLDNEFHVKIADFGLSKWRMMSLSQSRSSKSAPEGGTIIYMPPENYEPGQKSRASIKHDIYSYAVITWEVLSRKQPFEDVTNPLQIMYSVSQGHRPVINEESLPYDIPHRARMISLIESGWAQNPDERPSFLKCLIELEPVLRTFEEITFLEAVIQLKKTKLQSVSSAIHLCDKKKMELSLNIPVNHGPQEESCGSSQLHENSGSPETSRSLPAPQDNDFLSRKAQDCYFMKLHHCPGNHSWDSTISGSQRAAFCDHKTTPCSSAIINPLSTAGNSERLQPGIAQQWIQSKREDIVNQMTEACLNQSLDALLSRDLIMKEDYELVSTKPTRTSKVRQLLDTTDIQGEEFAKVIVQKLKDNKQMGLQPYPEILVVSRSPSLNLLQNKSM

[11] = test system: panel of 379 human kinases; assay: Selectivity profiling, Eurofins KinaseProfiler; assay type: biochemical; conditions: 379 kinases
[12] = target: panel of 379 human kinases (Homo sapiens, UniProt Q13882); assay: Selectivity profiling, Eurofins KinaseProfiler; assay type: biochemical; conditions: read-out: inhibition rate against breast tumor kinase (BRK)
panel of 379 human kinases (Homo sapiens, UniProt Q13882), sequence (Q13882 whole entry): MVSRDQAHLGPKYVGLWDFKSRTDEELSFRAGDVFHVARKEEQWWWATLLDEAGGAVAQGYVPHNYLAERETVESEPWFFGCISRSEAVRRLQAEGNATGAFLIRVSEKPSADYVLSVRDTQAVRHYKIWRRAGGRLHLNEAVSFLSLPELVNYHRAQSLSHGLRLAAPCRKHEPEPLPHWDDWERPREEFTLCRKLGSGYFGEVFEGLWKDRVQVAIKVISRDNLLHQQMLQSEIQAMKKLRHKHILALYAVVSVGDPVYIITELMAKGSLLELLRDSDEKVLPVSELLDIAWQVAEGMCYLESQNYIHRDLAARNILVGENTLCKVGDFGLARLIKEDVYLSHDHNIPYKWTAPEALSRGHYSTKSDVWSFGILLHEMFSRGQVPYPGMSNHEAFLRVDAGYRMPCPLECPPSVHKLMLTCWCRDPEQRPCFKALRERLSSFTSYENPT

[13] = target: RIPK2 (Homo sapiens, UniProt O43353); assay: ADP-Glo kinase assay, RIPK2; assay type: biochemical
RIPK2, sequence (O43353 1-310): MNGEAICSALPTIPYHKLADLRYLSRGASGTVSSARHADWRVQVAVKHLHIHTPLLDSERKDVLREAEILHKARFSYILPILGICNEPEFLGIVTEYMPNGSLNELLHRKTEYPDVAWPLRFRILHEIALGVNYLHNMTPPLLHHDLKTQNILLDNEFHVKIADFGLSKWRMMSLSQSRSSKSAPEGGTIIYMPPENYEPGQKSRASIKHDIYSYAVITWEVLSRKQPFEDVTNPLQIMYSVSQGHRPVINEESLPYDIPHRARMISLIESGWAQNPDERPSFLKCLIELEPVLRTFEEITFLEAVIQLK
Outline: as §1

[14] = test system: L929 cells; assay: Cell viability assay with or without zVAD; assay type: cell-based, mouse; conditions: for on-target apoptosis in cells (in words): L929, murine cells

concentration at which caspase 3 is activated [3] [µM] | concentration at which cleavage of caspases 8 and 3 is seen (Western blot) [7] [µM] | SMILES | EC50 [1] [nM] | EC50 [2] [nM] | interaction between RIPK3 and RIPK1 (co-immunoprecipitation) [4] | RIPK3 and MLKL phosphorylation induced by TNF-α (Western blot) [5] | RIPK3 and MLKL phosphorylation induced by TNF-α (Western blot) [6] | activation of the apoptotic pathway: cleavage of caspase 8 and caspase 3 (Western blot) [7] | change of CC50 between L929 and L929^RIPK3-/- cells [8] | change of CC50 in the presence or absence of zVAD ([14]; L929) | further results
 |  | CC[C@H](C)c1nc2cc(Nc3ccnc4ccc(S(=O)(=O)C(C)C)cc34)ccc2s1 [LK01001, (S)-2-(sec-butyl)-N-(6-(isopropylsulfonyl)quinolin-4-yl)benzo[d]thiazol-5-amine hydrochloride] | 4100 | 7000 |  |  |  |  |  |  | 
> 50 |  | CC[C@@H](C)c1nc2cc(Nc3ccnc4ccc(S(=O)(=O)C(C)C)cc34)ccc2s1.Cl [LK01002, (R)-2-(sec-butyl)-N-(6-(isopropylsulfonyl)quinolin-4-yl)benzo[d]thiazol-5-amine hydrochloride] | 2000 | 4800 | neither increase the interaction of RIPK3 with RIPK1 | effectively inhibit RIPK3 and MLKL phosphorylation | effectively inhibit RIPK3 and MLKL phosphorylation | nor activate the apoptotic pathway | remain largely unchanged |  | 
 | > 100 | CCC(C)c1nc2cc(-c3nn(C(C)(C)C)c4ncnc(N)c34)ccc2s1 (stereo not shown) [LK01004, 1-(tert-butyl)-3-(2-(sec-butyl)benzo[d]thiazol-5-yl)-1H-pyrazolo[3,4-d]pyrimidin-4-amine] |  | 3000 |  |  |  |  |  | do not change significantly in the presence or absence of zVAD | RIPK3-independent cell killing (off-target toxicity) ([14]; L929): still exhibit a substantial portion of RIPK3-independent cell killing; on-target apoptosis in cells (in words) [14]: do not induce on-target apoptosis
 | > 100 | CC(C)(C)n1nc(-c2ccc3sc(C4CCCC4)nc3c2)c2c(N)ncnc21 [LK01005, 1-(tert-butyl)-3-(2-cyclopentylbenzo[d]thiazol-5-yl)-1H-pyrazolo[3,4-d]pyrimidin-4-amine] |  | 2100 |  |  |  |  |  | do not change significantly in the presence or absence of zVAD | RIPK3-independent cell killing (off-target toxicity) ([14]; L929): still exhibit a substantial portion of RIPK3-independent cell killing; on-target apoptosis in cells (in words) [14]: do not induce on-target apoptosis
 | > 10 | Cl.O=S1(=O)C=C(C2CC2)c2cc3nccc(Nc4ccc5sc(C6CCCC6)nc5c4)c3cc21 [LK01033, 8-((2-cyclopentylbenzo[d]thiazol-5-yl)amino)-3-cyclopropylthieno[2,3-g]quinoline 1,1-dioxide hydrochloride] | 110 | 390 |  |  |  |  |  | does not change significantly in the presence or absence of zVAD | 
> 50 |  | CC(C)S(=O)(=O)c1cc2c(Nc3ccc4sc(C5CCCC5)nc4c3)ccnc2cc1OCCO [LK01045, 2-((4-((2-cyclopentylbenzo[d]thiazol-5-yl)amino)-6-(isopropylsulfonyl)quinolin-7-yl)oxy)ethan-1-ol] | 160 | 610 | neither increase the interaction of RIPK3 with RIPK1 | effectively inhibits RIPK3 and MLKL phosphorylation | effectively inhibits RIPK3 and MLKL phosphorylation | nor activate the apoptotic pathway | remain largely unchanged |  | stronger potency compared to GSK'872 (EC50, HT29) ([1]; HT29 necroptosis): ~49 fold; stronger potency compared to LK01003 (EC50, HT29) ([1]; HT29 necroptosis): ~5 fold; stronger potency compared to GSK'872 (EC50, L929) ([2]; L929 necroptosis): approximately 6 fold; stronger potency compared to LK01003 (EC50, L929) ([2]; L929 necroptosis): approximately 6 fold
 | > 100 | N#Cc1c(Oc2ccc(F)c(NC(=O)Cc3cccc(C(F)(F)F)c3)c2)ccc2nc(NC(=O)C3CC3)sc12 [TAK-632, N-(7-Cyano-6-(4-fluoro-3-(2-(3-(trifluoromethyl)phenyl)acetamido)phenoxy)benzo[d]thiazol-2-yl)cyclopropanecarboxamide, reference compound] |  |  |  |  |  |  |  |  | 
 | 0.1 | Cl.O=S1(=O)C=C(C2CC2)c2cc3nccc(Nc4ccc5scnc5c4)c3cc21 [Zharp-99, 8-(benzo[d]thiazol-5-ylamino)-3-cyclopropylthieno[2,3-g]quinoline 1,1-dioxide hydrochloride, reference compound] | 220 | 70 |  |  |  |  |  |  | difference of CC50 in the presence or absence of zVAD ([14]; L929): ~ 36 fold

SMILES | concentration at which caspase 3 is activated [3] [µM] | concentration at which cleavage of caspases 8 and 3 is seen (Western blot) [7] [µM] | EC50 [1] [nM] | EC50 [2] [nM] | interaction between RIPK3 and RIPK1 (co-immunoprecipitation) [4] | RIPK3 and MLKL phosphorylation induced by TNF-α (Western blot) [5] | RIPK3 and MLKL phosphorylation induced by TNF-α (Western blot) [6] | activation of the apoptotic pathway: cleavage of caspase 8 and caspase 3 (Western blot) [7] | change of CC50 between L929 and L929^RIPK3-/- cells [8] | change of CC50 in the presence or absence of zVAD ([14]; L929) | further results
CC(C)S(=O)(=O)c1ccc2nccc(Nc3ccc4sc(C5CCCC5)nc4c3)c2c1.Cl [LK01003, 2-cyclopentyl-N-(6-(isopropylsulfonyl)quinolin-4-yl)benzo[d]thiazol-5-amine hydrochloride] | > 50 |  | 850 | 3700 | neither increase the interaction of RIPK3 with RIPK1 | effectively inhibit RIPK3 and MLKL phosphorylation | effectively inhibit RIPK3 and MLKL phosphorylation | nor activate the apoptotic pathway | remain largely unchanged |  | IC50 [9]: 248 nM; selectivity index (SI), BRK over RIPK3 [9]: 124; inhibition at 1 µM [10]: > 65%; S (35) score ([11]; 1 μM): approximately 0.005; S (35) score ([11]; 10 μM): approximately 0.03; number of kinases with over 65% inhibition rate ([11]; 10 μM): 12 kinases; inhibition at 1 µM [12]: > 65%; IC50 [13]: 48 nM; selectivity index (SI), RIPK2 over RIPK3 [13]: 24
